# Source: PubChem
# The list is not random: actives were taken first. Their share in the collection is about 4.1%.
# Apaf-1 inh = inhibitors of human Apaf-1 apoptosome, primary screen, biochemical, DEVD-Rh110 fluorescence, uHTS. Apoptotic protease-activating factor 1 (Homo sapiens), O14727. reconstituted apoptosome caspase-3 activity. inhibition, % at 20 µM. 330,000 tested, 0.71% active. AID 489030, 2010; active = inhibition of at least 40% at 20 µM
#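 System – cell-free apoptosome with Apaf-1, procaspase-3 and caspase-9 · Buffer or medium – pH 7.5 Hepes buffer with CHAPS, BSA, DTT · Also added – cytochrome c with DEVD-Rh110 · Times – 30 min compound preincubation, 50 min activation, room temperature · Technique – Rh110 fluorescence intensity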
# UPR XBP1 act = activators of adaptive XBP1 UPR arm, primary screen, cell-based, CHO-XBP1 luciferase reporter, luminescence, uHTS; IRE1-XBP1 UPR activation; percent of tunicamycin response, DMSO as zero; activation, % at 20 µM; 330,000 tested, 0.33% active; AID 463104, 2010;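 active = versus positive control, 20 µM dose yields 30% or more activation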
#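 Material: CHO-XBP1 cells stably carrying IRE1-XBP1-driven luciferase reporter / Amount: 1000 cells per well / Compound: 20 µM, 1% DMSO / Times: 6 h treatment, 37 °C / Detection: luciferase luminescence / Measure: % activation of reporter signal versus tunicamycin and DMSO controls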
# UPR CHOP act = activators of apoptotic CHOP UPR arm, primary screen, cell-based, CHO-CHOP luciferase reporter, luminescence, uHTS; UPR activation; percent of tunicamycin response over DMSO baseline; activation, % at 10 µM; 330,000 tested, 0.34% active; AID 449763, 2010;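 active = at 10 µM dose, activation of 40% or more, normalized to positive control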
#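 measured by = luciferase luminescence | assay system = CHO-CHOP cells, stable luciferase reporter of PERK-eIF2a-CHOP signalling | amount = 500 reporter cells seeded per well | timing = 6 h compound exposure at 37 °C after overnight seeding | controls = positive tunicamycin 10 µg/mL, negative DMSO alone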
# Mdm2 MdmX PPI = inhibitors of human Mdm2-MdmX association, primary screen, cell-based, luminescence, split luciferase, SaOS-2, uHTS | Protein Mdm4 (Homo sapiens) + E3 ubiquitin-protein ligase Mdm2 (Homo sapiens), … | SaOS-2 split-luciferase Mdm2/MdmX complementation | inhibition, % at 8 µM | 330,000 tested, 3% active;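 active = inhibition of at least 50% at 8 µM in the primary screen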
# UBC13 inh = UBC13 polyubiquitin chain formation inhibitors, primary screen, biochemical, TR-FRET, uHTS; inhibition, % at 20 µM; 330,000 tested, 0.47% active; in the data active = inhibition above about 45%, passing the limit was not always enough
# Target sequence (P61088 whole entry, looked up): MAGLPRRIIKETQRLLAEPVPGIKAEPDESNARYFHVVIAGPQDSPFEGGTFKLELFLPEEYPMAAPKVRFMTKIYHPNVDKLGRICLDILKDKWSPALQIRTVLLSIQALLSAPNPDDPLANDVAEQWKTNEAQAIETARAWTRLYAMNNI
# Mdm2-MdmX conf = Mdm2-MdmX complex disruptors, retested hits, confirmation, luminescence, single concentration. shares compounds with Mdm2 MdmX PPI. Mdm2-MdmX binding, luminescent assay. inhibition, % at 8 µM. 10,000 tested, 55% active. AID 489028, 2010; in the data active = inhibition above about 40%
# Full FLuc ctr = full-length luciferase signal inhibition, confirmation, counter-screen for Mdm2/MdmX interaction inhibitor project, cell-based, single concentration, SaOS-2. shares compounds with Mdm2 MdmX PPI. SaOS-2 full-length luciferase counterscreen, luminescence. inhibition, % at 8 µM. 6,200 tested, 77% active. AID 504607, 2011;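 active = mean inhibition at 8 µM reaching about 37%, which flags the compound as non-specific, limit read from the data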;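 also: p53-null SaOS-2 cells with luciferase driven by a doxycycline-inducible promoter; compound on cells about two nights before reading with doxycycline added after day one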
# Numbers stand for hits; - = inactive; . = no result given.
SMILES,Apaf-1 inh,UPR XBP1 act,UPR CHOP act,Mdm2 MdmX PPI,UBC13 inh,Mdm2-MdmX conf,Full FLuc ctr
O=C1NN(c2ccccc2)C(=O)/C1=C/c1ccc(-c2ccc(C(=O)O)cc2)o1,-,-,-,-,-,.,.
O=C(CN1CCCc2ccccc21)N/N=C/c1c(O)ccc2ccccc12,-,-,-,81,-,91,-
O=C(N/C(=C/c1ccc(Cl)cc1)c1nc2ccccc2[nH]1)c1ccco1,-,-,-,-,-,.,.
CCn1c(=O)c(C(=O)Nc2ccccc2S(N)(=O)=O)c(O)c2ccccc21,-,-,-,56,-,-,.
Cn1c(-c2ccccc2)c(/C=N/NC(=O)c2cccnc2)c2ccccc21,-,-,-,-,-,.,.
CCOC(=O)c1ccc(Nc2ncnc3c2cnn3C)cc1,-,-,-,-,-,.,.
CN(Cc1ccccc1)C(=O)COC(=O)CCC(=O)c1ccc(F)cc1,-,-,-,-,-,.,.
COc1ccc(CCNc2c3ccccc3nc3ccccc23)cc1OC,-,-,-,50.5,-,-,.
C=CCCC(=O)Nc1nc(C)c(-c2csc(Nc3cc(OC)ccc3OC)n2)s1,-,-,-,66,-,60,46
COc1ccc(S(=O)(=O)N2CCCC2)c(Cl)c1Cl,-,-,-,-,-,.,.
COc1ccc(COc2cc(-c3cccc(OC)c3)nc3ccc(NC(=O)c4ccccc4)cc23)cc1,-,-,-,-,-,.,.
O=C(Cn1ncc(N2CCCC2)c(Cl)c1=O)c1ccc(Cl)cc1,-,-,-,-,-,.,.
CN1CCCN(C(=O)c2cc(-c3ccc(Cl)c(Cl)c3Cl)nc3ccccc23)CC1,-,-,-,53,-,-,76
O=C(NC1CCCCC1)N1CCN(C(c2ccccc2)c2ccccc2)CC1,-,-,-,-,-,.,.
CCN(CC)C(=O)/C(=C/c1cn(S(=O)(=O)N(C)C)c2ccccc12)NC(=O)c1ccc(OC)cc1,-,-,-,61.3,-,-,.
Clc1ccccc1CN1CCC(Cc2ccccc2)CC1,-,-,-,-,-,.,.
O=[N+]([O-])c1ccc(-c2c(O)c3ccccc3c3nc4ccccc4nc23)cc1,-,-,-,65,-,-,.
CC[C@@]1(C(=O)OC)N[C@H](CN(C)S(=O)(=O)c2ccccc2)[C@@H]2C(=O)N(Cc3ccccc3)C(=O)[C@@H]21,-,-,-,-,-,.,.
CCN(C(=O)CSc1nc2n[nH]c(C)c2c(=N)n1-c1ccc(Cl)c(C)c1)c1cccc(C)c1,-,-,-,76,-,-,.
C[C@@H](C[C@@H](O)[C@H](O)C(C)(C)O)[C@@H]1CC[C@]2(C)C3=CC[C@H]4C(C)(C)C(=O)CC[C@]4(C)[C@H]3CC[C@@]12C,-,-,-,50.6,-,40.2,96.4
Cc1ccccc1CNC(=O)CCn1nc(C)c2c(C)n(-c3ccccc3)nc2c1=O,-,-,-,-,-,.,.
CCOc1ccc(S(=O)(=O)N2CCN(C(=O)c3cc([N+](=O)[O-])ccc3N3CCOCC3)CC2)cc1,-,-,-,60,-,-,.
CCOC(=O)N1CCC(NC(=O)c2cnn3c(C(F)(F)F)cc(-c4cccc(OC)c4)nc23)CC1,-,-,-,61,-,-,.
O=C(COC(=O)C12CC3CC(CC(Br)(C3)C1)C2)N1CCOCC1,-,-,-,-,-,.,.
